Measurements: article PMC9499614 (ACS chemical biology, 2022)
Read-outs that look alike come from different tables or passages of the source. Each block holds one molecule with its values, some of them ahead of it.

Experiments:
[1] = system: Sirt7-CLB; experiment: NanoBit; type: binding; details: H3K18-acetylated nucleosomes with ADPr
In short: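 Sirt7 was fused C-terminally to the NanoLuc large-bit fragment and purified natively. […] Buffer: 50 mM Tris pH 8.0, 250 µg/ml BSA. Incubated 20 min at RT. NanoGlow substrate added (50x final dilution), equilibrated 5 min at 37°C, luminescence read every 30 s for 15 min.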

[2] = biological target: Sirt7-CLB (Sirt7 with the NanoLuc large bit fused to its C-terminus) (UniProt Q9NRC8); experiment: split reporter
[3] = biological target: T1, Sirt7 (Homo sapiens, UniProt Q9NRC8); type: biochemical; details: saturating H3K18-Deca peptide, variable NAD^+
T1 sequence (Q9NRC8 1-400): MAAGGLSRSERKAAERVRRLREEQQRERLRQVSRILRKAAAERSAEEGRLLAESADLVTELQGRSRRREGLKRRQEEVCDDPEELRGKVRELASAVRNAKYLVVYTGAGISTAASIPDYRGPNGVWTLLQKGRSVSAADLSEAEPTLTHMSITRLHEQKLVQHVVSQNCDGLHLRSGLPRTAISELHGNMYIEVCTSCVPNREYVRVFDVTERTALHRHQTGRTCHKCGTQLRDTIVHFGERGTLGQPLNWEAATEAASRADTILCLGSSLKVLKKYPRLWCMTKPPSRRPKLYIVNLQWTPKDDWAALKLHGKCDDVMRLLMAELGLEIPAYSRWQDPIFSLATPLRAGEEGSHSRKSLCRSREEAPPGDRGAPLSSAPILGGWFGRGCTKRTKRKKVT
In short: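 NAD⁺ serially diluted (10-10000 µM) in 50 mM Tris pH 8.0. Mixed 1:1 with 500 µM (pre-mix) H3K18Ac-DNB or H3K18Deca-DNB peptide in 50 mM Tris pH 8.0, 20% DMSO, 1 mM DTT. Pre-incubated 10 min at 37°C. Started with Sirt7 complex carrying 2 µM nicotinamidase, run 30-60 min, quenched with 6% TFA. HPLC monitored at 400 nm; Michaelis-Menten fit.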

[4] = biological target: T2, apoSirt7 (Homo sapiens, UniProt Q9NRC8); experiment: Michaelis-Menten kinetics with variable H3K18 acylated peptide, apoSirt7; type: biochemical; details: uncomplexed Sirt7, H3K18Ac
T2 sequence (Q9NRC8 1-400): T1 sequence (Q9NRC8 1-400)
In short: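 Acylated H3K18 peptide serially diluted in 50 mM Tris pH 8.0 with 20% DMSO. 20 µL of Sirt7 solution was mixed with 20 µL of peptide at 37°C. Reactions were started with 10 µL of 10 mM NAD⁺ stock, run 5-60 min at 37°C and quenched with 6% TFA. Products were resolved by C18 HPLC. Product concentration = deacetylated/acetylated peak ratio × total substrate. Three independent experiments; Michaelis-Menten fit.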

[5] = system: acidic patch regions of nucleosomes; experiment: LANA-FAM nucleosome binding and competition with Sirt7; parameters: species or system human; details: LANA-FAM pre-bound to nucleosomes, fluorescence anisotropy
[6] = biological target: T1, Sirt7; details: cited from earlier work; for activity of recombinant apoSirt7 (in words): in vitro

reduction in Kd value on ADPr addition [1]: 2.5 fold
Molecule: Nc1ncnc2c1ncn2[C@@H]1O[C@H](COP(=O)(O)OP(=O)(O)OC[C@H]2OC(O)[C@H](O)[C@@H]2O)[C@@H](O)[C@H]1O (stereo partly shown) [ADPr, ADP-ribose]

Kd [2]: 3.75 nM
Molecule: H3K18-acetylated small bit nucleosomes (SMB-AcNucs) (from UniProt P0C0S8 1-130; P68431 1-136; P62805 1-103) (complex)

Molecule: Sirt7: 400 amino acid protein within the Class III deacetylase family; recombinant, E. coli
Km ([3]; read-out: KM^NAD, 50 mM Tris pH 8.0, 37°C, 30-60 min, HPLC): 680 ± 80 µM
kcat/KM [3]: 32±4.1 M^−1x s^−1
kcat ([3]; 50 mM Tris pH 8.0, 37°C, 30-60 min, HPLC): 0.022 ± 0.001 s⁻¹
H3K18 deacetylation activity (in words) [4]: very low, but readily measurable H3K18 deacetylation activity
displacement of LANA-FAM from nucleosomes (in words) [5]: Competitive displacement of LANA-FAM peptide from the pre-formed LANA-nucleosomal complex
activity of recombinant apoSirt7 (in words) ([6]; no reference number at the word, ref [19],[28] in sentence): completely inactive
activity of recombinant apoSirt7 (in words) ([6]; ref [19]): completely inactive
activity of apoSirt7 (in words) ([6]; ref [19],[40]): inactive
